Measurements as given in ChEMBL document CHEMBL3525921, “Metabolic pathways of inhaled glucocorticoids by the CYP3A enzymes” (Drug Metab Dispos, 2013).
Blank lines part the entries; values can stand above or below the molecule they belong to.

Assays:
Format in all cases: ADME
[1] = biological target: T1, Cytochrome P450 3A4 (Homo sapiens, UniProt P08684); assay: Drug metabolism assessed as recombinant CYP3A4 (unknown origin)-mediated delta6-triamcinolone acetonide metabolite retention time by MS/MS analysis; details: recombinant enzyme
T1 sequence (P08684 whole entry): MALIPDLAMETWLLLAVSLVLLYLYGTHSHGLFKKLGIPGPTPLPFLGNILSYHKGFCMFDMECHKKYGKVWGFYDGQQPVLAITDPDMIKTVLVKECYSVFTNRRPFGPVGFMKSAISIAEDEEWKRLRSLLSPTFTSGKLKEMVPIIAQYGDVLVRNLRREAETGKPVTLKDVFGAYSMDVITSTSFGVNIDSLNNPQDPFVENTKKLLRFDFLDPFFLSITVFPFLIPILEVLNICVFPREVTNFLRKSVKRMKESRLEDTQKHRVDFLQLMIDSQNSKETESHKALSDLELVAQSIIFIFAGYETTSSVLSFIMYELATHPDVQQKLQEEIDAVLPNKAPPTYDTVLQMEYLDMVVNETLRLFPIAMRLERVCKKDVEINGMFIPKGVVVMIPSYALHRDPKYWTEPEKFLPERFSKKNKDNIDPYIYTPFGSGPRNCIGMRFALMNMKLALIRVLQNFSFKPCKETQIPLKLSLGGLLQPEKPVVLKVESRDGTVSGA
How it was run: (§1)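 Metabolite profiling used 50 pmol recombinant P450 (with reductase and cytochrome b5) and 100 μM substrate in 30 mM potassium phosphate (pH 7.4). Reactions were started with 1.3 mM NADPH at 37°C, with no-NADPH negative controls. They were stopped with cold acetonitrile, deproteinized by centrifugation, and metabolites were extracted on C-18 cartridges for MS analysis.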

[2] = biological target: T1, Cytochrome P450 3A4; assay: Drug level of the compound assessed as recombinant CYP3A4 (unknown origin)-mediated metabolite formation treated with triamcinolone acetonide by MS/MS analysis; details: recombinant enzyme; how it was run: as §1
[3] = biological target: T1, Cytochrome P450 3A4; assay: Drug metabolism assessed as recombinant CYP3A4 (unknown origin)-mediated 6beta-hydroxy, 21-carboxy triamcinolone acetonide metabolite retention time by MS/MS analysis; details: recombinant enzyme; how it was run: as §1
[4] = biological target: Cytochrome P450 3A7 (Homo sapiens, UniProt P24462); assay: Drug level of the compound assessed as recombinant CYP3A7 (unknown origin)-mediated metabolite formation treated with budesonide by MS/MS analysis; details: recombinant enzyme; how it was run: as §1
Sequence of Cytochrome P450 3A7 (P24462 whole entry): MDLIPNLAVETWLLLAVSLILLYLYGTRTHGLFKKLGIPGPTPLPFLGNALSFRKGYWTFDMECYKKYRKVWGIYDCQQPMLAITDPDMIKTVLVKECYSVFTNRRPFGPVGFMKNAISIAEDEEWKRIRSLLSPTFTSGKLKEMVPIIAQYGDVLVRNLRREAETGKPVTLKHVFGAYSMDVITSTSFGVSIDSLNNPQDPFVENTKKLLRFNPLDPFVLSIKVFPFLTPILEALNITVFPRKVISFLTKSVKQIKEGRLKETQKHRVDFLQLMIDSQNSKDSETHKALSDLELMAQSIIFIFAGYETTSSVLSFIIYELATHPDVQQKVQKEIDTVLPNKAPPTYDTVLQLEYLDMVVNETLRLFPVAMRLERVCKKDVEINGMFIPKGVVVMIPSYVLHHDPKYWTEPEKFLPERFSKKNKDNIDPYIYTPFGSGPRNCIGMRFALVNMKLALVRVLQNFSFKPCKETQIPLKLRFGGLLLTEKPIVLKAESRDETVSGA

[5] = biological target: T1, Cytochrome P450 3A4; assay: Drug level of the compound assessed as recombinant CYP3A4 (unknown origin)-mediated metabolite formation treated with budesonide by MS/MS analysis; details: recombinant enzyme; how it was run: as §1
[6] = biological target: Cytochrome P450 3A5 (Homo sapiens, UniProt P20815); assay: Drug level of the compound assessed as recombinant CYP3A5 (unknown origin)-mediated metabolite formation treated with budesonide by MS/MS analysis; details: recombinant enzyme; how it was run: as §1
Sequence of Cytochrome P450 3A5 (P20815 whole entry): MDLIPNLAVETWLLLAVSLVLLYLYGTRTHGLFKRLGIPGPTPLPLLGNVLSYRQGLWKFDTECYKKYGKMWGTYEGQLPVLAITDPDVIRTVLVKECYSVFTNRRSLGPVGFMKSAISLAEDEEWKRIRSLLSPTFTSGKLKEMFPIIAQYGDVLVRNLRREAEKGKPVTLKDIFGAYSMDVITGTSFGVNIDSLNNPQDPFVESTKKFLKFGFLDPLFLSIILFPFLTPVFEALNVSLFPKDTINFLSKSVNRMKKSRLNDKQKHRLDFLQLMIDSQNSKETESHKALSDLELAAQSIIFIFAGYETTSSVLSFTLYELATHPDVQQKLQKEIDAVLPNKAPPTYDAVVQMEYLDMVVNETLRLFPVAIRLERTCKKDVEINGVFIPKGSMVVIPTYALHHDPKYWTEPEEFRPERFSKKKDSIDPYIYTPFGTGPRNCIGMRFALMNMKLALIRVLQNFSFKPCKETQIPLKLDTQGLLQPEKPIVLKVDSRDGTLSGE

[7] = biological target: T1, Cytochrome P450 3A4; assay: Drug metabolism assessed as recombinant CYP3A4 (unknown origin)-mediated 16alpha-hydroxy prednisolone metabolite formation by MS/MS analysis; details: recombinant enzyme
[8] = biological target: T1, Cytochrome P450 3A4; assay: Drug metabolism assessed as recombinant CYP3A4 (unknown origin)-mediated delta6-budesonide metabolite formation by MS/MS analysis; details: recombinant enzyme; how it was run: as §1
[9] = biological target: T1, Cytochrome P450 3A4; assay: Drug metabolism assessed as recombinant CYP3A4 (unknown origin)-mediated 23-hydroxy budesonide metabolite formation by MS/MS analysis; details: recombinant enzyme; how it was run: as §1
[10] = biological target: CYP3A5 (Homo sapiens, UniProt P20815); assay: Activity at recombinant CYP3A5 (unknown origin) assessed as half life at 1 uM by LC-MS analysis
Sequence of CYP3A5 (P20815 whole entry): as above
How it was run: (§2)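 Recombinant P450 co-expressing P450 reductase and cytochrome b5, 10 pmol, with 1 μM substrate in 30 mM potassium phosphate (pH 7.4). Started with 1.3 mM NADPH at 37°C; no-NADPH negative controls. Samples at 0–20 min were quenched in cold acetonitrile with prednisolone internal standard and run by LC/MS, in triplicate. Parent/IS ratio vs time fitted to one-phase exponential decay; t1/2 = 0.69/kobs.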

[11] = biological target: T1, Cytochrome P450 3A4; assay: Drug metabolism assessed as recombinant CYP3A4 (unknown origin)-mediated 6beta-hydroxy budesonide metabolite formation by MS/MS analysis; details: recombinant enzyme; how it was run: as §1
[12] = biological target: CYP3A4 (Homo sapiens, UniProt P08684); assay: Activity at recombinant CYP3A4 (unknown origin) assessed as half life at 1 uM by LC-MS analysis; how it was run: as §2
Sequence of CYP3A4 (P08684 whole entry): as the sequence (P08684 whole entry) above

[13] = biological target: T1, Cytochrome P450 3A4; assay: Drug metabolism assessed as recombinant CYP3A4 (unknown origin)-mediated 16alpha-hydroxy prednisolone metabolite formation by MS/MS analysis in presence of esterase inhibitor; details: recombinant enzyme
[14] = biological target: CYP3A7 (Homo sapiens, UniProt P24462); assay: Activity at recombinant CYP3A7 (unknown origin) assessed as half life at 1 uM by LC-MS analysis; how it was run: as §2
Sequence of CYP3A7 (P24462 whole entry): as the sequence (P24462 whole entry) above

[15] = biological target: T1, Cytochrome P450 3A4; assay: Drug level of the compound assessed as recombinant CYP3A4 (unknown origin)-mediated metabolite formation treated with fluticasone propionate by MS/MS analysis; details: recombinant enzyme; how it was run: as §1
[16] = biological target: T1, Cytochrome P450 3A4; assay: Drug metabolism assessed as recombinant CYP3A4 (unknown origin)-mediated 17beta-carboxy fluticasone propionate metabolite retention time by MS/MS analysis; details: recombinant enzyme; how it was run: as §1
[17] = biological target: T1, Cytochrome P450 3A4; assay: Drug metabolism assessed as recombinant CYP3A4 (unknown origin)-mediated keto-flunisolide metabolite retention time by MS/MS analysis; details: recombinant enzyme; how it was run: as §1
[18] = biological target: T1, Cytochrome P450 3A4; assay: Drug metabolism assessed as recombinant CYP3A4 (unknown origin)-mediated 6beta-hydroxy triamcinolone acetonide metabolite retention time by MS/MS analysis; details: recombinant enzyme; how it was run: as §1
[19] = biological target: T1, Cytochrome P450 3A4; assay: Drug metabolism assessed as recombinant CYP3A4 (unknown origin)-mediated delta6-flunisolide metabolite retention time by MS/MS analysis; details: recombinant enzyme; how it was run: as §1
[20] = biological target: T1, Cytochrome P450 3A4; assay: Drug level of the compound assessed as recombinant CYP3A4 (unknown origin)-mediated metabolite formation treated with flunisolide by MS/MS analysis; details: recombinant enzyme; how it was run: as §1
[21] = biological target: T1, Cytochrome P450 3A4; assay: Drug metabolism assessed as recombinant CYP3A4 (unknown origin)-mediated 21-carboxy flunisolide metabolite retention time by MS/MS analysis; details: recombinant enzyme; how it was run: as §1
[22] = biological target: T1, Cytochrome P450 3A4; assay: Drug metabolism assessed as recombinant CYP3A4 (unknown origin)-mediated 21-carboxy triamcinolone acetonide metabolite retention time by MS/MS analysis; details: recombinant enzyme; how it was run: as §1
[23] = biological target: T1, Cytochrome P450 3A4; assay: Drug metabolism assessed as recombinant CYP3A4 (unknown origin)-mediated 21-nortriamcincolone acetonide metabolite retention time by MS/MS analysis; details: recombinant enzyme; how it was run: as §1

Retention_time [1]: 19.1 min
Drug metabolism [2]: metabolite_detected
Compound: CC1(C)O[C@@H]2C[C@H]3[C@@H]4C=CC5=CC(=O)C=C[C@]5(C)[C@@]4(F)[C@@H](O)C[C@]3(C)[C@]2(C(=O)CO)O1

Retention_time [3]: 16.4 min
Drug metabolism [2]: metabolite_detected
Compound: CC1(C)O[C@@H]2C[C@H]3[C@@H]4C[C@@H](O)C5=CC(=O)C=C[C@]5(C)[C@@]4(F)[C@@H](O)C[C@]3(C)[C@]2(C(=O)C(=O)O)O1

Drug metabolism [4]: metabolite_detected
Drug metabolism [5]: metabolite_detected
Drug metabolism [6]: metabolite_detected
Compound: CCCC1O[C@@H]2C[C@H]3[C@@H]4C[C@@H](O)C5=CC(=O)C=C[C@]5(C)[C@H]4[C@@H](O)C[C@]3(C)[C@]2(C(=O)CO)O1 (stereo not given in full)

Drug metabolism [4]: metabolite_detected
Drug metabolism [5]: metabolite_detected
Drug metabolism [6]: metabolite_detected
Compound: CCCC1O[C@@H]2C[C@H]3[C@@H]4C=CC5=CC(=O)C=C[C@]5(C)[C@H]4[C@@H](O)C[C@]3(C)[C@]2(C(=O)CO)O1 (stereo not given in full)

Drug metabolism [4]: metabolite_detected
Drug metabolism [5]: metabolite_detected
Drug metabolism [6]: metabolite_detected
Compound: CCC(O)C1O[C@@H]2C[C@H]3[C@@H]4CCC5=CC(=O)C=C[C@]5(C)[C@H]4[C@@H](O)C[C@]3(C)[C@]2(C(=O)CO)O1 (stereo not given in full)

Drug metabolism [7]: metabolite_detected
Drug metabolism [8]: metabolite_detected
Drug metabolism [9]: metabolite_detected
half-life at 1 µM [10]: 40 min
Drug metabolism [11]: metabolite_detected
half-life at 1 µM [12]: 11 min
Drug metabolism [13]: metabolite_not_detected
half-life at 1 µM [14]: 71 min
Compound: CCCC1O[C@@H]2C[C@H]3[C@@H]4CCC5=CC(=O)C=C[C@]5(C)[C@H]4[C@@H](O)C[C@]3(C)[C@]2(C(=O)CO)O1 (stereo not given in full) [BUDESONIDE]

Drug metabolism [15]: metabolite_detected
Retention_time [16]: 19.7 min
Compound: CCC(=O)O[C@]1(C(=O)O)[C@H](C)C[C@H]2[C@@H]3C[C@H](F)C4=CC(=O)C=C[C@]4(C)[C@@]3(F)[C@@H](O)C[C@@]21C

half-life at 1 µM [12]: 16 min
Retention_time [17]: 15.8 min
Compound: CC1(C)O[C@@H]2C[C@H]3[C@@H]4C[C@H](F)C5=CC(=O)C=C[C@]5(C)[C@H]4[C@@H](O)C[C@]3(C)[C@]2(C(=O)CO)O1 [FLUNISOLIDE]

Retention_time [18]: 14.9 min
Drug metabolism [2]: metabolite_detected
Compound: CC1(C)O[C@@H]2C[C@H]3[C@@H]4C[C@@H](O)C5=CC(=O)C=C[C@]5(C)[C@@]4(F)[C@@H](O)C[C@]3(C)[C@]2(C(=O)CO)O1

Retention_time [19]: 20.6 min
Drug metabolism [20]: metabolite_detected
Compound: CC1(C)O[C@@H]2C[C@H]3[C@@H]4C=C(F)C5=CC(=O)C=C[C@]5(C)[C@H]4[C@@H](O)C[C@]3(C)[C@]2(C(=O)CO)O1

Compound: C[C@]12C=CC(=O)C=C1CC[C@@H]1[C@@H]2[C@@H](O)C[C@@]2(C)[C@H]1C[C@@H](O)[C@]2(O)C(=O)CO
Drug metabolism [4]: metabolite_detected
Drug metabolism [5]: metabolite_detected
Drug metabolism [6]: metabolite_detected

half-life at 1 µM [10]: 16 min
half-life at 1 µM [12]: 0.86 min
half-life at 1 µM [14]: 58 min
Compound: CCC(=O)O[C@]1(C(=O)SCF)[C@H](C)C[C@H]2[C@@H]3C[C@H](F)C4=CC(=O)C=C[C@]4(C)[C@@]3(F)[C@@H](O)C[C@@]21C [FLUTICASONE PROPIONATE]

half-life at 1 µM [10]: 130 min
half-life at 1 µM [12]: 12 min
half-life at 1 µM [14]: 213 min
Compound: CC1(C)O[C@@H]2C[C@H]3[C@@H]4CCC5=CC(=O)C=C[C@]5(C)[C@@]4(F)[C@@H](O)C[C@]3(C)[C@]2(C(=O)CO)O1 [TRIAMCINOLONE ACETONIDE]

Retention_time [21]: 23.1 min
Drug metabolism [20]: metabolite_detected
Compound: CC1(C)O[C@@H]2C[C@H]3[C@@H]4C[C@H](F)C5=CC(=O)C=C[C@]5(C)[C@H]4[C@@H](O)C[C@]3(C)[C@]2(C(=O)C(=O)O)O1

Drug metabolism [20]: metabolite_detected
Compound: CC1(C)O[C@@H]2C[C@H]3[C@@H]4CC(=O)C5=CC(=O)C=C[C@]5(C)[C@H]4[C@@H](O)C[C@]3(C)[C@]2(C(=O)CO)O1

Retention_time [22]: 23.7 min
Drug metabolism [2]: metabolite_detected
Compound: CC1(C)O[C@@H]2C[C@H]3[C@@H]4CCC5=CC(=O)C=C[C@]5(C)[C@@]4(F)[C@@H](O)C[C@]3(C)[C@]2(C(=O)C(=O)O)O1

Retention_time [23]: 18.9 min
Drug metabolism [2]: metabolite_detected
Compound: CC1(C)O[C@@H]2C[C@H]3[C@@H]4CCC5=CC(=O)C=C[C@]5(C)[C@@]4(F)[C@@H](O)C[C@]3(C)[C@]2(C(=O)O)O1
